From PMC3985442 (The Journal of Organic Chemistry, 2014)
Read-outs that look alike come from different tables or passages of the source.

Tests used:
His-Ste14p (yeast Icmt) [1] = biological target: T1, His-Ste14p (yeast Icmt) (Saccharomyces cerevisiae, UniProt P32584); settings: cited from earlier work
T1 sequence (P32584 1-239): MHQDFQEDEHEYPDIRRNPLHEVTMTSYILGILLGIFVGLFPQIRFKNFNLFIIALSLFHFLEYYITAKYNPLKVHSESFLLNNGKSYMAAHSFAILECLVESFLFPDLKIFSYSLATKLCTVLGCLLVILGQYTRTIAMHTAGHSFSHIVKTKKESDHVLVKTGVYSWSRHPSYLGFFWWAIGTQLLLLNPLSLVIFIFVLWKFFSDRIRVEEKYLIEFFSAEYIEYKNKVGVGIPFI

His-Ste14p (yeast Icmt) [2] = biological target: T1, His-Ste14p (yeast Icmt); assay type: biochemical; settings: pH 7.5, 30 °C; for Vmax: pmol of methyl groups transferred to substrate; for Vmax / Km: crude membrane preparations, 20 μM [14C]SAM, 100 mM Tris-HCl, 30 min, liquid scintillation counting; for Km: read-out: Km(app), apparent values (single SAM concentration, membrane suspension); for Vmax/Km: catalytic efficiency, from Vmax and apparent Km, crude membranes
In short: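 Membranes from yeast strain CH2704 overexpressing His-Ste14p: 100 000g pellet resuspended in 10 mM Tris-HCl pH 7.5, stored at −80 °C. Reaction: membranes plus substrate, 20 μM [14C]SAM (50–60 mCi/mmol), 100 mM Tris-HCl pH 7.5, 30 °C for 30 min. Stopped with 1 M NaOH/1% SDS; base-labile [14C]methyl diffused onto filter over scintillant, rt for 2.5 h, then counted. Km apparent: single SAM level, peptide partitions into membranes.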

[3] = test system: His-Ste14p (crude membranes); assay type: binding, Saccharomyces cerevisiae; settings: 16 in competition with 17, 5 to 200 μM
In short: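 Crude membranes (100 μg) from a Δste14 yeast strain overexpressing His-Ste14p, in 10 mM Tris-HCl pH 7.5, preincubated with increasing competitor peptide; diazirine photoprobe then added, 4 °C for 5 min. Irradiated at 365 nm, 30 min on ice. Solubilized in RIPA/10% SDS; neutravidin-agarose pulldown 2 h at 4 °C, three washes, eluted in SDS sample buffer at 65 °C for 30 min. 12% SDS-PAGE, α-Ste14p immunoblot (1:500).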

Question: With CC(=O)N[C@@H](CSC/C=C(\C)CC/C=C(\C)CCC=C(C)C)C(=O)O [AFC, N-acetyl-S-farnesyl-L-cysteine] as the compound, how does the Vmax/Km (His-Ste14p (yeast Icmt) [1]; catalytic efficiency, previously reported) read?
Answer: 54 pmol min^–1 mg^–1 μM^–1

Question: What about the Vmax (His-Ste14p (yeast Icmt) [1]; pmol of methyl groups transferred to substrate, previously reported) of the same compound?
Answer: 870 ± 15 pmol min^–1 mg^–1

Question: What about the Km (His-Ste14p (yeast Icmt) [1]; read-out: Km(app), apparent values, previously reported) of the same compound?
Answer: 15.9 ± 0.9 µM

Question: For “Biotin-Peg4-K(5-Fam)YIIKGVFWDPAC(C5-m-BP)-OH [compound 19]”, which Vmax (His-Ste14p (yeast Icmt) [2]) is on record?
Answer: 217 ± 3 pmol min^–1 mg^–1

Question: And the Km (His-Ste14p (yeast Icmt) [2])?
Answer: 27.8 ± 1 µM

Question: With “Biotin-Peg4-K(5-Fam)YIIKGVFWDPAC(C10-Diazirine)-OH [compound 16]” as the compound, how does the “site of photolabeling, inferred from competition” value [3] read?
Answer: labeling the substrate binding site of His-Ste14p

Question: And the Vmax/Km (His-Ste14p (yeast Icmt) [2])?
Answer: 143 pmol min^–1 mg^–1 μM^–1

Question: What about the Vmax (His-Ste14p (yeast Icmt) [2]) of the same compound?
Answer: 947 ± 4 pmol min^–1 mg^–1

Question: And the Vmax (His-Ste14p (yeast Icmt) [2]; listed as diazirine-containing peptide)?
Answer: 947 pmol min^–1 mg^–1

Question: What about the Km (His-Ste14p (yeast Icmt) [2]) of the same compound?
Answer: 6.6 ± 0.2 µM

Question: Which Vmax/Km (His-Ste14p (yeast Icmt) [2]) does the source give for “Biotin-Peg4-YIIKGVFWDPAC(Fr)-OH [compound 17]” here?
Answer: 157 pmol min^–1 mg^–1 μM^–1

Question: What about the Vmax (His-Ste14p (yeast Icmt) [2]) of the same compound?
Answer: 1919 ± 30 pmol min^–1 mg^–1
